From ChEMBL document CHEMBL1125493, “HIV-1 neutralization and tumor cell proliferation inhibition in vitro by simplified analogues of pyrido[4,3,2-mn]thiazolo[5,4-b]acridine marine alkaloids” (J Med Chem, 1992)

How the values were obtained:
MCF7 [1] = assay: […] breast tumor cell proliferation inhibition by the compound in vitro at a concentration of 0.15 uM.; assay type: functional, Homo sapiens
Summary of the method: (§1)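 Breast tumor cells treated with specified compound concentrations in RPMI-1640 in 1% agar with 5% FBS for 1 week. Viability compared with a control given distilled water in place of drug; 5-fluorouracil as standard cytotoxic drug. Reported as concentration-dependent cell survival.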

MT4 [2] = assay: Cytotoxic effect in cultured MT-4 lymphocytes at a concentration of 10 ug/mL (0.0375 uM/mL).; assay type: functional, Homo sapiens
Summary of the method: (§2)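 MT-4 cells at 5 × 10^4 cells/well, 1 mL total, cultured with compound diluted in RPMI 1640 with 10% FBS, 10 mM HEPES, penicillin/streptomycin and 2 mM glutamine, at 37 °C under 5% CO2. Viability was scored by trypan blue exclusion on days 4 and 7, in triplicate, as % viable cells.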

MT4 [3] = assay: Cytotoxic effect in cultured MT-4 lymphocytes at a concentration of 100 ug/mL (0.3750 uM/mL).; assay type: functional, Homo sapiens; summary of the method: as §2
[4] = Calu3 lung tumor cell proliferation inhibition by the compound in vitro at a concentration of 0.15 uM.; assay type: functional, Homo sapiens
Summary of the method: (§3)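 Tumor cells grown in RPMI-1640 in 1% agar with 5% fetal bovine serum, exposed to the specified concentrations for 1 week. Viability was assessed against a control given distilled water in place of drug. 5-Fluorouracil served as the positive cytotoxic standard. Results are reported as concentration-dependent cell survival.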

MCF7 [5] = assay: […] breast tumor cell proliferation inhibition by the compound in vitro at a concentration of 1.5 uM.; assay type: functional, Homo sapiens; summary of the method: as §1
MCF7 [6] = assay: […] breast tumor cell proliferation inhibition by the compound in vitro at a concentration of 0.015 uM.; assay type: functional, Homo sapiens; summary of the method: as §1
COLO 320DM [7] = assay: COLO 320DM colon tumor cell proliferation inhibition by the compound in vitro at a concentration of 0.015 uM.; assay type: functional, Homo sapiens; summary of the method: as §3
[8] = Calu3 lung tumor cell proliferation inhibition by the compound in vitro at a concentration of 1.5 uM.; assay type: functional, Homo sapiens; summary of the method: as §3
COLO 320DM [9] = assay: COLO 320DM colon tumor cell proliferation inhibition by the compound in vitro at a concentration of 1.5 uM.; assay type: functional, Homo sapiens; summary of the method: as §3
[10] = Calu3 lung tumor cell proliferation inhibition by the compound in vitro at a concentration of 0.015 uM.; assay type: functional, Homo sapiens; summary of the method: as §3
MT4 [11] = assay: Cytotoxic effect in cultured MT-4 lymphocytes at a concentration of 2 ug/mL (0.0076 uM/mL).; assay type: functional, Homo sapiens; summary of the method: as §2
[12] = system: Human immunodeficiency virus 1; assay: Inhibitory effect against HIV-1 in human peripheral blood monocyte cells(PBMC) (EC50-22.6 ug/mL); assay type: functional, organism-based
[13] = system: Human immunodeficiency virus 1; assay: Inhibitory effect against HIV-1 induced cytopathic effects(HIV-1 neutralization) in MT-4 lymphocytes at a concentration of 10 ug/mL (0.0375 uM/mL).; assay type: functional
Summary of the method: (§4)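 HIV-1 Molt IIIB (~2 × 10^4 TCID50 in 100 μL) preincubated 1 h at 37 °C with a single compound dose, then added to MT-4 cells (5 × 10^5 cells/well, 1 mL). Cultured at 37 °C, 5% CO2. Viable cells counted by trypan blue exclusion on days 4 and 7. Triplicates; % viable cells. Controls: infected cells (positive), uninfected cells (negative).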

COLO 320DM [14] = assay: COLO 320DM colon tumor cell proliferation inhibition by the compound in vitro at a concentration of 0.15 uM.; assay type: functional, Homo sapiens; summary of the method: as §3
MT4 [15] = assay: Cytotoxic effect in cultured MT-4 lymphocytes at a concentration of 100 ug/mL (0.3500 uM/mL).; assay type: functional, Homo sapiens; summary of the method: as §2
[16] = system: Human immunodeficiency virus 1; assay: Inhibitory effect against HIV-1 in human peripheral blood monocyte cells(PBMC) (EC50 ->7.44 ug/mL); assay type: functional, organism-based
MT4 [17] = assay: Cytotoxic effect in cultured MT-4 lymphocytes at a concentration of 2 ug/mL (0.0070 uM/mL).; assay type: functional, Homo sapiens; summary of the method: as §2
[18] = system: Human immunodeficiency virus 1; assay: Inhibitory effect against HIV-1 induced cytopathic effects(HIV-1 neutralization) in MT-4 lymphocytes at a concentration of 100 ug/mL (0.3500 uM/mL).; assay type: functional; summary of the method: as §4
MT4 [19] = assay: Cytotoxic effect in cultured MT-4 lymphocytes at a concentration of 10 ug/mL (0.0350 uM/mL).; assay type: functional, Homo sapiens; summary of the method: as §2

EC50 [12] [µM] | EC50 [16] [µM] | SMILES | Viability (MCF7 [1]) [%] | Viability (MT4 [2]) [%] | Viability (MT4 [3]) [%] | Viability [4] [%] | Viability (MCF7 [5]) [%] | Viability (MCF7 [6]) [%] | Viability (COLO 320DM [7]) [%] | Viability [8] [%] | Viability (COLO 320DM [9]) [%] | Viability [10] [%] | Viability (MT4 [11]) [%] | Viability [13] [%] | Viability (COLO 320DM [14]) [%] | Viability (MT4 [15]) [%] | Viability (MT4 [17]) [%] | Viability [18] [%] | Viability (MT4 [19]) [%]
84.6 | – | Cc1nc2cc3nc4ccccc4c(O)c3cc2s1.Cl | 38 | 87.2 | 74.3 | 36 | 0 | 91 | 117 | 0 | 0 | 98 | 91.9 | 19.4 | 49 | – | – | – | –
– | 26 | Cc1nc2cc(Nc3ccccc3C(=O)[O-])ccc2s1.[Na+] | – | – | – | – | – | – | – | – | – | – | – | – | – | 93.3 | 87.5 | 18.2 | 92.6
